Test results published in ChEMBL document CHEMBL4834401, “Structure-Activity Relationship Studies of Coumarin-like Diacid Derivatives as Human G Protein-Coupled Receptor-35 (hGPR35) Agonists and a Consequent New Design Principle” (J Med Chem, 2021).
Activity calls are given as the source filed them. No cut-off for these calls is given here.

Tests used:
[1] = biological target: T1, G-protein coupled receptor 35 (Homo sapiens, UniProt Q9HC97); test: Agonist activity at human GPR35 receptor expressed in HT-29 cells assessed as reduction in dynamic mass redistribution response in presence of GPR35 antagonist ML-145 by DMR assay; type: functional, cell-based
[2] = biological target: T1, G-protein coupled receptor 35; test: Agonist activity at human GPR35 receptor expressed in HT-29 cells assessed as dynamic mass redistribution response by DMR assay; type: functional, cell-based
[3] = biological target: T1, G-protein coupled receptor 35; test: Agonist activity at human GPR35 receptor expressed in HEK293T cells co-expressing beta-arrestin2 assessed as induction of beta-arrestin2 recruitment by BRET assay; type: functional, cell-based
[4] = biological target: T1, G-protein coupled receptor 35; test: Agonist activity at human GPR35 receptor expressed in HT-29 cells assessed as desensitization of zaprinast-induced DMR response preincubated for 1 hr followed by zaprinast stimulation by DMR desensitization assay; type: functional, cell-based
[5] = biological target: Histamine H1 receptor (Homo sapiens) (UniProt P35367); test: Agonist activity at histamine H1 receptor receptor (unknown origin) at 1 uM
[6] = biological target: Muscarinic acetylcholine receptor M3 (Homo sapiens) (UniProt P20309); test: Agonist activity at muscarinic M3 receptor (unknown origin) at 1 uM; type: functional
In short: (§1)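 Each receptor was expressed separately in its own cell line, and compounds were added at 1 μM. Cells were seeded on biosensor plates and grown overnight to a confluent monolayer. They were then washed, kept in Hank's balanced salt solution, and equilibrated 1 h in the reader. After a 2 min baseline, the label-free dynamic mass redistribution (DMR) response was recorded immediately after compound addition.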

[7] = biological target: T2, Free fatty acid receptor 4 (Homo sapiens) (UniProt Q5NUL3); test: Agonist activity at FFA4 receptor (unknown origin) at 1 uM; type: functional; in short: as §1
T2 sequence (whole entry): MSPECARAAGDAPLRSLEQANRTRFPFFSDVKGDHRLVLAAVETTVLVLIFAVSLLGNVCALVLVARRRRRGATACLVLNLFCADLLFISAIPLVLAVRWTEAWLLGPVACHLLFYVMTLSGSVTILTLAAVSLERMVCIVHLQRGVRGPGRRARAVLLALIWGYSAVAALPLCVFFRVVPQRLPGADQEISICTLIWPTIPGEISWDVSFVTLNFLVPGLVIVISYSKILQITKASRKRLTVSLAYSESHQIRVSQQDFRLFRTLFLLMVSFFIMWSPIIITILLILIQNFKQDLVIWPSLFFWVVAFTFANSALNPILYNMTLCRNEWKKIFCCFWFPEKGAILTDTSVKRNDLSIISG

[8] = biological target: Mu-type opioid receptor (Homo sapiens) (UniProt P35372); test: Agonist activity at mu-opioid receptor (unknown origin) at 1 uM; type: functional; in short: as §1
[9] = biological target: T1, G-protein coupled receptor 35; test: Agonist activity at human GPR35 receptor expressed in CHO-K1 cells assessed as desensitization of zaprinast-induced DMR response preincubated for 1 hr followed by zaprinast stimulation by DMR desensitization assay; type: functional, cell-based
[10] = biological target: D(2) dopamine receptor (Homo sapiens) (UniProt P14416); test: Agonist activity at dopamine D2 receptor (unknown origin) at 1 uM; type: functional; in short: as §1
[11] = biological target: T1, G-protein coupled receptor 35; test: Agonist activity at human GPR35 receptor expressed in CHO-K1 cells assessed as dynamic mass redistribution response by DMR assay; type: functional, cell-based

T1 sequence (Q9HC97 whole entry): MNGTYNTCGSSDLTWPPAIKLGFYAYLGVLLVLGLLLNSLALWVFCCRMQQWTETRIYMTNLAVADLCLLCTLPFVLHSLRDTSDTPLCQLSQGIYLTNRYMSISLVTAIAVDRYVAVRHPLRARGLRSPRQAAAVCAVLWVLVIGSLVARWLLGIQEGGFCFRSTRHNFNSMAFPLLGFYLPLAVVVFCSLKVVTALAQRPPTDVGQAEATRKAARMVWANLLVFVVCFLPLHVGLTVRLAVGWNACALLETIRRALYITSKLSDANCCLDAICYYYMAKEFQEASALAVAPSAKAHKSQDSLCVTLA
Sequence of Muscarinic acetylcholine receptor M3 (Homo sapiens) (P20309 whole entry, looked up): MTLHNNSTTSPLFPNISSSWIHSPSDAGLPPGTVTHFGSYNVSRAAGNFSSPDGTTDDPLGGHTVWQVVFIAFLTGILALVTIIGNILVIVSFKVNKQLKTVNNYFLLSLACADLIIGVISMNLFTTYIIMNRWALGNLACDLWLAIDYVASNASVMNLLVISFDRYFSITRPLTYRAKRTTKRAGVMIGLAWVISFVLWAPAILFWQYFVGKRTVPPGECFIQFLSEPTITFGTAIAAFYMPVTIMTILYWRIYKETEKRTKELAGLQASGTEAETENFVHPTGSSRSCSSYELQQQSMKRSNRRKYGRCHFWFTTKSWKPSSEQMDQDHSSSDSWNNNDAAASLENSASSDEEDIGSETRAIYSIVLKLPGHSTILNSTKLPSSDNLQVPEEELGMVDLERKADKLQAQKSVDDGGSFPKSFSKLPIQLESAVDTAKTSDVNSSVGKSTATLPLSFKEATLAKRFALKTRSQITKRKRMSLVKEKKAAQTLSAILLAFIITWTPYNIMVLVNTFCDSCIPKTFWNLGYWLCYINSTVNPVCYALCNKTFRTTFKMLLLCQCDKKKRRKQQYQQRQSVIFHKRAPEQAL
Sequence of D(2) dopamine receptor (Homo sapiens) (P14416 whole entry): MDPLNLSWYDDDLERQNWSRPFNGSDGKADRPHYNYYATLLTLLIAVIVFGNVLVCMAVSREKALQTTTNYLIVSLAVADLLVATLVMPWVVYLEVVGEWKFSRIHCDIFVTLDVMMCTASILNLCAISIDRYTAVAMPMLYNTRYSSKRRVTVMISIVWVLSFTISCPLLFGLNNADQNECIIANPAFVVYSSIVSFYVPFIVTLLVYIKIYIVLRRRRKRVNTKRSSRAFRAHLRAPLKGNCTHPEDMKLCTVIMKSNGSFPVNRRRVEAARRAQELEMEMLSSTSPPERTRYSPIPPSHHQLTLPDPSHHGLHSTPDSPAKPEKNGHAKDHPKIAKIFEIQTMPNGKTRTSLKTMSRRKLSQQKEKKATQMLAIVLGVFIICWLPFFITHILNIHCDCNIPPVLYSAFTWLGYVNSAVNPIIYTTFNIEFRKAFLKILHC
Sequence of Histamine H1 receptor (Homo sapiens) (P35367 whole entry, looked up): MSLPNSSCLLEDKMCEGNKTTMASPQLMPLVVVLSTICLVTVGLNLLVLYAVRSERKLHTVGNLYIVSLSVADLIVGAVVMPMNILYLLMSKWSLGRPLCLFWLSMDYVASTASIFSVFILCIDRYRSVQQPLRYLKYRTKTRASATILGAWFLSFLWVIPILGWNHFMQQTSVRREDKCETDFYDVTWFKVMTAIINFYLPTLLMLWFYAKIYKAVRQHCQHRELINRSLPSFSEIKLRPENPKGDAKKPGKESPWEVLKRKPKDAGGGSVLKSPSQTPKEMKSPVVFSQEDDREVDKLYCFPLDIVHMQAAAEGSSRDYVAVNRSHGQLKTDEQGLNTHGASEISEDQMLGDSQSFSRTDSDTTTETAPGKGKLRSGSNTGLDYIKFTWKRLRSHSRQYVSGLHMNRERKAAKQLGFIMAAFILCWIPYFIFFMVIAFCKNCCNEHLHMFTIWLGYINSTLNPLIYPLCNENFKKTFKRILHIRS
Sequence of Mu-type opioid receptor (Homo sapiens) (P35372 whole entry): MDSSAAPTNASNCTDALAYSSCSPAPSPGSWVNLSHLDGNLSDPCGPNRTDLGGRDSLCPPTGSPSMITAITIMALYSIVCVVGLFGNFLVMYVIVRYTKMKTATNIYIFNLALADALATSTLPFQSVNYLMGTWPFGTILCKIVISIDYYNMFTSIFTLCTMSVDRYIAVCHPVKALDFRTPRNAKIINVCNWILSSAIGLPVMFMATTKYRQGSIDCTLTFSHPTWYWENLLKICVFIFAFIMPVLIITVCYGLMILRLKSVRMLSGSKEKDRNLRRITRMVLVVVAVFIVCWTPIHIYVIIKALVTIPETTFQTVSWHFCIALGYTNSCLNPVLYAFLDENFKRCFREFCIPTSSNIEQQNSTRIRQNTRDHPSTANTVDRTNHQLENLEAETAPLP

SMILES | IC50 [1] [nM] | EC50 [2] [nM] | EC50 [3] [nM] | Activity [5] | Activity [6] | Activity [7] | Activity [8] | Activity [10] | EC50 [11] [nM] | IC50 [4] [nM] | IC50 [9] [nM]
O=C(O)c1cc2c(oc1=O)c(-c1ccc(F)cc1)cc1cc(C(=O)O)c(=O)oc12 | 1030 | 33 | – | – | – | – | – | – | – | – | –
CCCCc1cc2c(=O)cc(C(=O)O)[nH]c2c2c(=O)cc(C(=O)O)[nH]c12 [BUFROLIN] | – | – | 13 | – | – | – | – | – | – | – | –
O=C(O)c1cc(C(=O)O)c2c(n1)C(=O)C(=O)c1cc(C(=O)O)[nH]c1-2 [PYRROLOQUINOLINE QUINONE] | 582 | 71 | – | – | – | – | – | – | – | 30 | –
COc1cccc(-c2cc3cc(C(=O)O)c(=O)oc3cc2O)c1 | 2260 | 1600 | – | – | – | – | – | – | – | 1380 | –
O=C(O)c1cc2c(oc1=O)c(Br)cc1cc(-c3nnn[nH]3)c(=O)oc12 | 830 | 18 | – | inactive | inactive | inactive | inactive | inactive | 25.9 | 18 | 15.9
CCCOc1ccccc1-c1nc2[nH]nnc2c(=O)[nH]1 | – | – | – | – | – | inactive | inactive | inactive | – | – | –
Cc1c2nc(C(=O)O)cc(Cl)c2cc2c(Cl)cc(C(=O)O)nc12 | 2530 | 54 | – | inactive | inactive | inactive | inactive | inactive | 5.08 | 15 | 3.52
Cc1c2oc(=O)c(C(=O)O)cc2cc2cc(C(=O)O)c(=O)oc12 | 350 | 140 | – | – | – | – | – | – | – | 42 | –
Cc1c2[nH]c(C(=O)O)cc(=O)c2cc2c(=O)cc(C(=O)O)[nH]c12 | 789 | 8 | – | inactive | inactive | inactive | inactive | inactive | 1.08 | 2 | 0.74
COc1ccc(-c2cc3cc(C(=O)O)c(=O)oc3c3cc(C(=O)O)c(=O)oc23)cc1 | 470 | 20 | – | inactive | inactive | inactive | inactive | inactive | 6.93 | 7 | 2.45

Continued, in another order:

IC50 [1] [nM] | EC50 [2] [nM] | EC50 [3] [nM] | Activity [5] | Activity [6] | Activity [7] | Activity [8] | Activity [10] | EC50 [11] [nM] | SMILES | IC50 [4] [nM] | IC50 [9] [nM]
130 | – | – | – | – | – | – | – | – | O=C(O)c1cc2cc(Br)c(O)cc2oc1=O | – | –
120 | 23900 | – | – | – | – | – | – | – | COc1ccccc1-c1cc2cc(C(=O)O)c(=O)oc2cc1O | 17600 | –
282 | 100 | – | inactive | inactive | inactive | inactive | inactive | 8.13 | COc1cc(C(=O)O)nc2c(C)c3nc(C(=O)O)cc(OC)c3cc12 | 65 | 6.11
160 | 2880 | – | – | – | – | – | – | – | O=C(O)c1cc2cc(-c3cccs3)c(O)cc2oc1=O | 1450 | –
170 | 15 | – | – | – | – | – | – | – | COc1cccc(-c2cc3cc(C(=O)O)c(=O)oc3c3cc(C(=O)O)c(=O)oc23)c1 | 3 | –
